ChEMBL document CHEMBL1125245, “Quinolone antibacterials: preparation and activity of bridged bicyclic analogues of the C7-piperazine” (J Med Chem, 1991)

What was measured:
[1] = Compound evaluated in vitro against five gram-negative bacterial strains and geometric means of the minimum inhibitory concentrations (MIC) reported.; format: functional; design: unit not given here
Procedure, shortened: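 Geometric mean MIC across five Gram-negative strains (E. coli H560, E. coli Vogel, Enterobacter cloacae MA 2646, Klebsiella pneumoniae MGH-2, Proteus rettgeri M1771). Mean taken as antilog of the averaged log MIC values.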

[2] = Compound evaluated in vitro against five gram-positive bacterial strains and geometric means of the minimum inhibitory concentrations (MIC) reported.; format: functional; design: unit not given here
Procedure, shortened: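 Geometric mean MIC across five Gram-positive strains, taken as antilog of the averaged log MIC values.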

Escherichia coli [3] = assay: In vivo protection against gram-negative Escherichia coli vogel in mouse after oral administration.; details: read-out: PD50
Escherichia coli [4] = assay: In vivo protection against gram-negative Escherichia coli vogel in mouse after subcutaneous administration; details: sc, read-out: PD50
DNA gyrase = DNA gyrase (Escherichia coli, UniProt P0AES4+P0AES6); assay: Compound evaluated in vitro for the ability to inhibit gyrase.; format: protein-complex assay; details: read-out: I50 (converted)
Procedure, shortened: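 DNA gyrase isolated from Escherichia coli H560 cells; inhibition given as I50.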

Streptococcus pneumoniae [5] = assay: In vivo protection against gram-positive Streptococcus pneumonia (SV-1) in mouse after oral administration.; format: functional; details: read-out: PD50
Streptococcus pneumoniae [6] = assay: In vivo protection against gram-positive Streptococcus pneumonia (SV-1) in mouse after subcutaneous administration; format: functional; details: sc, read-out: PD50

NC1CCN(c2nc3c(cc2F)c(=O)c(C(=O)O)cn3C2CC2)CC1
MIC [1]: 0.11
MIC [2]: 0.23
ED50 (Escherichia coli [3]): 4.6 mg/kg
ED50 (Escherichia coli [4]): 0.8 mg/kg
IC50 (DNA gyrase): 8.66 µM

O=C(O)c1cn(C2CC2)c2c(F)c(N3CCNCC3)c(F)cc2c1=O
MIC [1]: 0.04
MIC [2]: 0.4
ED50 (Streptococcus pneumoniae [5]): 59 mg/kg
ED50 (Escherichia coli [3]): 0.5 mg/kg
ED50 (Escherichia coli [4]): 0.3 mg/kg
ED50 (Streptococcus pneumoniae [6]): 29 mg/kg

O=C(O)c1cn(C2CC2)c2nc(N3CCN4CCC3C4)c(F)cc2c1=O (configuration not stated)
MIC [1]: 0.11
MIC [2]: 0.46
ED50 (Streptococcus pneumoniae [5]): 32 mg/kg
ED50 (Escherichia coli [3]): 0.5 mg/kg
ED50 (Escherichia coli [4]): 0.3 mg/kg
ED50 (Streptococcus pneumoniae [6]): 20 mg/kg
IC50 (DNA gyrase): 38.5 µM

CCN[C@H]1C[C@H]2CC[C@@H](C1)N2c1nc2c(cc1F)c(=O)c(C(=O)O)cn2C1CC1
MIC [1]: 0.46
MIC [2]: 0.26
ED50 (Streptococcus pneumoniae [5]): 23 mg/kg
ED50 (Escherichia coli [3]): 2.8 mg/kg
ED50 (Escherichia coli [4]): 2.8 mg/kg
ED50 (Streptococcus pneumoniae [6]): 16 mg/kg
IC50 (DNA gyrase): 15.7 µM

O=C(O)c1cn(C2CC2)c2c(F)c(N3CC4CCC3CN4)c(F)cc2c1=O (configuration not stated)
MIC [1]: 0.09
MIC [2]: 0.3
ED50 (Escherichia coli [3]): 2.9 mg/kg
ED50 (Escherichia coli [4]): 1.3 mg/kg
IC50 (DNA gyrase): 16.8 µM

Nc1c(F)c(N2C[C@H]3CC2CN3)c(F)c2c1c(=O)c(C(=O)O)cn2C1CC1
MIC [1]: 0.04
MIC [2]: 0.09
ED50 (Streptococcus pneumoniae [5]): > 100 mg/kg
ED50 (Escherichia coli [3]): 5 mg/kg
ED50 (Escherichia coli [4]): 1 mg/kg
ED50 (Streptococcus pneumoniae [6]): 13 mg/kg
IC50 (DNA gyrase): 36.7 µM

Nc1c(F)c(N2CC3CCC2CN3)c(F)c2c1c(=O)c(C(=O)O)cn2C1CC1 (configuration not stated)
MIC [1]: 0.06
MIC [2]: 0.06
ED50 (Escherichia coli [3]): 3.6 mg/kg
ED50 (Escherichia coli [4]): 0.7 mg/kg
IC50 (DNA gyrase): 14.1 µM

CCN[C@@H]1C[C@H]2CC[C@@H](C1)N2c1cc2c(cc1F)c(=O)c(C(=O)O)cn2C1CC1
MIC [1]: 0.8
MIC [2]: 0.26
ED50 (Streptococcus pneumoniae [5]): 35 mg/kg
ED50 (Escherichia coli [3]): 5.7 mg/kg
ED50 (Escherichia coli [4]): 2.3 mg/kg
ED50 (Streptococcus pneumoniae [6]): 23 mg/kg
IC50 (DNA gyrase): 15.8 µM

CCN[C@H]1C[C@H]2CC[C@@H](C1)N2c1c(F)cc2c(=O)c(C(=O)O)cn(C3CC3)c2c1F
MIC [1]: 0.6
MIC [2]: 0.46
ED50 (Escherichia coli [3]): > 12.5 mg/kg
ED50 (Escherichia coli [4]): 6.5 mg/kg
IC50 (DNA gyrase): 15.1 µM

O=C(O)c1cn(C2CC2)c2nc(N3C[C@H]4CC3CN4)c(F)cc2c1=O
MIC [1]: 0.08
MIC [2]: 0.46
ED50 (Escherichia coli [3]): 53 mg/kg
ED50 (Escherichia coli [4]): 37 mg/kg
IC50 (DNA gyrase): 18.3 µM

CN1CC2CCC1CN2c1nc2c(cc1F)c(=O)c(C(=O)O)cn2C1CC1 (configuration not stated)
MIC [1]: 0.1
MIC [2]: 0.26
ED50 (Escherichia coli [3]): 1.4 mg/kg
ED50 (Escherichia coli [4]): 1.1 mg/kg
IC50 (DNA gyrase): 14.8 µM

O=C(O)c1cn(C2CC2)c2c(F)c(N3C[C@H]4CC3CN4)c(F)cc2c1=O
MIC [1]: 0.07
MIC [2]: 0.53
ED50 (Streptococcus pneumoniae [5]): > 100 mg/kg
ED50 (Escherichia coli [3]): 1.7 mg/kg
ED50 (Escherichia coli [4]): 0.4 mg/kg
ED50 (Streptococcus pneumoniae [6]): 18.5 mg/kg
IC50 (DNA gyrase): 7.75 µM

CCN[C@@H]1C[C@H]2CC[C@@H](C1)N2c1c(F)cc2c(=O)c(C(=O)O)cn(C3CC3)c2c1F
MIC [1]: 0.61
MIC [2]: 0.17
ED50 (Escherichia coli [3]): 5.8 mg/kg
ED50 (Escherichia coli [4]): 3 mg/kg
IC50 (DNA gyrase): 9.1 µM

Nc1c(F)c(N2CCNCC2)c(F)c2c1c(=O)c(C(=O)O)cn2C1CC1
MIC [1]: 0.02
MIC [2]: 0.05
ED50 (Streptococcus pneumoniae [5]): 31 mg/kg
ED50 (Escherichia coli [3]): 0.8 mg/kg
ED50 (Escherichia coli [4]): 0.2 mg/kg
ED50 (Streptococcus pneumoniae [6]): 23 mg/kg

NC1CCN(c2c(F)cc3c(=O)c(C(=O)O)cn(C4CC4)c3c2F)CC1
MIC [1]: 0.2
MIC [2]: 0.08
ED50 (Escherichia coli [3]): 4.7 mg/kg
ED50 (Escherichia coli [4]): 1.4 mg/kg
IC50 (DNA gyrase): < 1.38 µM

O=C(O)c1cn(C2CC2)c2cc(N3CCN4CCC3C4)c(F)cc2c1=O (configuration not stated)
MIC [1]: 0.03
MIC [2]: 0.09
ED50 (Streptococcus pneumoniae [5]): 35 mg/kg
ED50 (Escherichia coli [3]): 1 mg/kg
ED50 (Escherichia coli [4]): 0.3 mg/kg
ED50 (Streptococcus pneumoniae [6]): 11 mg/kg
IC50 (DNA gyrase): 8.39 µM

CCN[C@@H]1C[C@H]2CC[C@@H](C1)N2c1nc2c(cc1F)c(=O)c(C(=O)O)cn2C1CC1
MIC [1]: 0.6
MIC [2]: 0.53
ED50 (Escherichia coli [3]): 21 mg/kg
ED50 (Escherichia coli [4]): 9.1 mg/kg
IC50 (DNA gyrase): 15.7 µM

N[C@H]1C[C@H]2CC[C@@H](C1)N2c1cc2c(cc1F)c(=O)c(C(=O)O)cn2C1CC1
MIC [1]: 0.15
MIC [2]: 0.23
ED50 (Escherichia coli [3]): 9.5 mg/kg
ED50 (Escherichia coli [4]): 2 mg/kg
IC50 (DNA gyrase): 8.08 µM

CN1CC2CCC1CN2c1c(F)cc2c(=O)c(C(=O)O)cn(C3CC3)c2c1F (configuration not stated)
MIC [1]: 0.13
MIC [2]: 0.15
ED50 (Escherichia coli [3]): < 1.6 mg/kg
ED50 (Escherichia coli [4]): < 1.6 mg/kg
IC50 (DNA gyrase): 16.2 µM

NC1CCN(c2cc3c(cc2F)c(=O)c(C(=O)O)cn3C2CC2)CC1
MIC [1]: 0.17
MIC [2]: 0.17
ED50 (Escherichia coli [3]): 15 mg/kg
ED50 (Escherichia coli [4]): 1.4 mg/kg
IC50 (DNA gyrase): 2.32 µM

Nc1c(F)c(N2CCN3CCC2C3)c(F)c2c1c(=O)c(C(=O)O)cn2C1CC1 (configuration not stated)
MIC [1]: 0.03
MIC [2]: 0.08
ED50 (Escherichia coli [3]): 0.6 mg/kg
ED50 (Escherichia coli [4]): 0.2 mg/kg
IC50 (DNA gyrase): 14.1 µM

Cl.O=C(O)c1cn(C2CC2)c2nc(N3C[C@@H]4CC3CN4)c(F)cc2c1=O
MIC [1]: 0.03
MIC [2]: 0.26
ED50 (Escherichia coli [3]): 2.2 mg/kg
ED50 (Escherichia coli [4]): 1.6 mg/kg

Br.O=C(O)c1cn(C2CC2)c2cc(N3C[C@@H]4CC3CN4)c(F)cc2c1=O
MIC [1]: 0.04
MIC [2]: 0.3
ED50 (Streptococcus pneumoniae [5]): > 100 mg/kg
ED50 (Escherichia coli [3]): 1.9 mg/kg
ED50 (Escherichia coli [4]): 0.2 mg/kg
ED50 (Streptococcus pneumoniae [6]): 12.5 mg/kg
IC50 (DNA gyrase): 4.48 µM

CN1CC2C[C@@H]1CN2c1c(F)cc2c(=O)c(C(=O)O)cn(C3CC3)c2c1F.Cl
MIC [1]: 0.09
MIC [2]: 0.17
ED50 (Streptococcus pneumoniae [5]): 13 mg/kg
ED50 (Escherichia coli [3]): 0.9 mg/kg
ED50 (Escherichia coli [4]): 0.5 mg/kg
ED50 (Streptococcus pneumoniae [6]): 14 mg/kg
IC50 (DNA gyrase): 7.28 µM

Cl.N[C@@H]1C[C@H]2CC[C@@H](C1)N2c1nc2c(cc1F)c(=O)c(C(=O)O)cn2C1CC1
MIC [1]: 0.25
MIC [2]: 0.46
ED50 (Streptococcus pneumoniae [5]): 29 mg/kg
ED50 (Escherichia coli [3]): 2.1 mg/kg
ED50 (Escherichia coli [4]): 1.1 mg/kg
ED50 (Streptococcus pneumoniae [6]): 21 mg/kg
IC50 (DNA gyrase): 42.8 µM

Cl.N[C@H]1C[C@H]2CC[C@@H](C1)N2c1nc2c(cc1F)c(=O)c(C(=O)O)cn2C1CC1
MIC [1]: 0.79
MIC [2]: 0.4
ED50 (Escherichia coli [3]): 71 mg/kg
ED50 (Escherichia coli [4]): 6 mg/kg
IC50 (DNA gyrase): 18.3 µM

Cl.N[C@@H]1C[C@H]2CC[C@@H](C1)N2c1c(F)cc2c(=O)c(C(=O)O)cn(C3CC3)c2c1F
MIC [1]: 0.26
MIC [2]: 0.11
ED50 (Escherichia coli [3]): 21 mg/kg
ED50 (Escherichia coli [4]): 4 mg/kg
IC50 (DNA gyrase): 8.92 µM

CCN[C@H]1C[C@H]2CC[C@@H](C1)N2c1cc2c(cc1F)c(=O)c(C(=O)O)cn2C1CC1.F
MIC [1]: 2.76
MIC [2]: 1.81
IC50 (DNA gyrase): 41.7 µM

Br.Nc1c(F)c(N2C[C@@H]3CC2CN3)c(F)c2c1c(=O)c(C(=O)O)cn2C1CC1
MIC [1]: 0.07
MIC [2]: 0.25
ED50 (Escherichia coli [3]): 6.1 mg/kg
ED50 (Escherichia coli [4]): 1.1 mg/kg

O=C(O)c1cn(C2CC2)c2nc(N3CCNCC3)c(F)cc2c1=O
MIC [1]: 0.06
MIC [2]: 1.21
ED50 (Escherichia coli [3]): 0.7 mg/kg
ED50 (Escherichia coli [4]): 0.4 mg/kg
IC50 (DNA gyrase): 150 µM

O=C(O)c1cn(C2CC2)c2cc(N3CCNCC3)c(F)cc2c1=O [CIPROFLOXACIN]
MIC [1]: 0.06
MIC [2]: 0.91
ED50 (Streptococcus pneumoniae [5]): > 100 mg/kg
ED50 (Escherichia coli [3]): 1.2 mg/kg
ED50 (Escherichia coli [4]): 0.3 mg/kg
ED50 (Streptococcus pneumoniae [6]): 29 mg/kg
